Laboratory results: ChEMBL document CHEMBL1156418, “Identification and phenotypic characterization of a beta-lactam-dependent, methicillin-resistant Staphylococcus aureus strain” (2007)
≈ marks a conversion by molar mass, not a printed value. Calls of active or inactive are those of the source. The calls are words filed in the database; no cut-off is given here.

What was measured:
Staphylococcus aureus [1] = test: Antibacterial activity against methicillin-resistant Staphylococcus aureus 2884; assay type: functional
Staphylococcus aureus [2] = test: Antibacterial activity against methicillin-resistant Staphylococcus aureus 2884 isolate at 5 ug by disc diffusion method; assay type: functional; details: read-out: IZ
Outline: (§1)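 Disk diffusion on 100-mm Mueller-Hinton agar plates inoculated with a 0.5 McFarland suspension. Disks: oxacillin 5 μg, cefoxitin 30 μg, ceftobiprole 30 μg, amoxicillin-clavulanic acid 20/10 μg, ofloxacin 5 μg, imipenem 10 μg. Inhibition zone diameters were read per CLSI and CASFM guidelines.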

Staphylococcus aureus [3] = test: Antibacterial activity against methicillin-resistant Staphylococcus aureus 2884 isolate by disc diffusion method; assay type: functional; outline: as §1
Staphylococcus aureus [4] = test: Antibacterial activity against oxacillin-dependent methicillin-resistant Staphylococcus aureus 2884D isolate at 5 ug by disc diffusion method; assay type: functional, organism-based; outline: as §1
Staphylococcus aureus [5] = test: Antibacterial activity against methicillin-resistant Staphylococcus aureus 2884 isolate at 30 ug by disc diffusion method; assay type: functional, organism-based; outline: as §1
Staphylococcus aureus [6] = test: Antibacterial activity against oxacillin-dependent methicillin-resistant Staphylococcus aureus 2884D isolate; assay type: functional
Staphylococcus aureus [7] = test: Antibacterial activity against oxacillin-dependent methicillin-resistant Staphylococcus aureus 2884D isolate assessed as decrease in log bacterial count at >= 256 ug/ml; assay type: functional
Staphylococcus aureus [8] = test: Antibacterial activity against methicillin-resistant Staphylococcus aureus 2884 isolate assessed as decrease in log bacterial count at 1 ug/ml; assay type: functional
Staphylococcus aureus [9] = test: Effect on blaZ gene expression in oxacillin-dependent methicillin-resistant Staphylococcus aureus 2884D isolate at 0.5 ug/ml by RT-PCR; assay type: functional, organism-based
Outline: (§2)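 TaqMan real-time RT-PCR on RNA from exponential-phase cells grown with or without 0.5 μg/ml oxacillin; the dependent strain was also grown on blood agar without oxacillin. Each reaction used 25 ng total RNA, 500 nM primers and 100 nM probe. Cycling: 48°C 30 min, 95°C 10 min, then 40 × (95°C 15 s, 60°C 1 min). Quantified by C_T against a standard curve, expressed relative to 16S; triplicate runs.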

Staphylococcus aureus [10] = test: Effect on blaZ gene expression in oxacillin-dependent methicillin-resistant Staphylococcus aureus 2884D isolate at 0.5 ug/ml in presence of blood agar by RT-PCR; assay type: functional, organism-based; outline: as §2
Staphylococcus aureus [11] = test: Induction of blaR1 gene expression in methicillin-resistant Staphylococcus aureus 2884 isolate by RT-PCR; assay type: functional, organism-based; outline: as §2
Staphylococcus aureus [12] = test: Induction of blaI mRNA expression in methicillin-resistant Staphylococcus aureus 2884 isolate by RT-PCR; assay type: functional, organism-based; outline: as §2
Staphylococcus aureus [13] = test: Induction of blaI mRNA expression in oxacillin-dependent methicillin-resistant Staphylococcus aureus 2884D isolate by RT-PCR; assay type: functional, organism-based; outline: as §2
Staphylococcus aureus [14] = test: Decrease in PBP2 gene expression in oxacillin-dependent methicillin-resistant Staphylococcus aureus 2884D isolate by RT-PCR; assay type: functional, organism-based; outline: as §2
Staphylococcus aureus [15] = test: Effect on vraSR gene expression in oxacillin-dependent methicillin-resistant Staphylococcus aureus 2884D isolate in presence of blood agar by RT-PCR; assay type: functional, organism-based; outline: as §2
Staphylococcus aureus [16] = test: Induction of blaR1 gene expression in oxacillin-dependent methicillin-resistant Staphylococcus aureus 2884D isolate by RT-PCR; assay type: functional, organism-based; outline: as §2

With `CO[C@@]1(NC(=O)Cc2cccs2)C(=O)N2C(C(=O)O)=C(COC(N)=O)CS[C@@H]21` (single isomer, unassigned) [CEFOXITIN] the MIC (Staphylococcus aureus [1]) was 32 µg/mL (≈ 74.9 µM) and the zone of inhibition at 5 µg/disc (Staphylococcus aureus [2]) was 13 mm.
`Nc1nc(/C(=N/O)C(=O)N[C@@H]2C(=O)N3C(C(=O)O)=C(/C=C4\CCN([C@@H]5CCNC5)C4=O)CS[C@H]23)ns1` [CEFTOBIPROLE] was tested, and the MIC (Staphylococcus aureus [1]) was 2 µg/mL (≈ 3.74 µM) and the “inhibition zone (IZ)” value (Staphylococcus aureus [3]) was 34 mm.
`C[C@@H](O)[C@H]1C(=O)N2C(C(=O)O)=C(SCCNC=N)C[C@H]12` [IMIPENEM ANHYDROUS] gave an MIC (Staphylococcus aureus [1]) of 8 µg/mL (≈ 26.7 µM).
In the case of `CC1COc2c(N3CCN(C)CC3)c(F)cc3c(=O)c(C(=O)O)cn1c23` (stereo unspecified) [OFLOXACIN], the Activity (Staphylococcus aureus [4]) is reported as “inactive”, the zone of inhibition at 5 µg/disc (Staphylococcus aureus [2]) is reported as 15 mm and the Activity (Staphylococcus aureus [5]) is reported as “inactive”.
`Cc1onc(-c2ccccc2)c1C(=O)N[C@@H]1C(=O)N2[C@@H]1SC(C)(C)[C@@H]2C(=O)O` [OXACILLIN] showed an MIC (Staphylococcus aureus [1]) of 64 µg/mL (≈ 159 µM), an MIC (Staphylococcus aureus [6]) of at least 256 µg/mL and a CFU/ml (Staphylococcus aureus [7]) of 3. The CFU/ml (Staphylococcus aureus [8]) was 4, the zone of inhibition at 5 µg/disc (Staphylococcus aureus [2]) was 15 mm and the Activity (Staphylococcus aureus [9]) was “inactive”. The Activity (Staphylococcus aureus [10]) was “inactive”, the Activity (Staphylococcus aureus [11]) was “inactive” and the Activity (Staphylococcus aureus [12]) was “Active”. The Activity (Staphylococcus aureus [13]) was “inactive”, the Activity (Staphylococcus aureus [14]) was “Active” and the Activity (Staphylococcus aureus [15]) was “inactive”. The Activity (Staphylococcus aureus [16]) was “Active”.
